Data set [1] concerns the target Mitogen-activated protein kinase 14 (Homo sapiens) (UniProt Q16539). Description: Inhibition of p38alpha in human MM1S cells assessed as reduction in MSK1 phosphorylation at T581 up to 10 uM by Western blot analysis. It counts as cell-based. (In western blotting, separated proteins are transferred to a membrane and probed.)
Data set [2] deals with T1, Bromodomain-containing protein 4 (Homo sapiens, UniProt O60885). Description: Inhibition of BRD4 bromodomain 1 in human A549 cells assessed as reduction in TNFalpha-induced NFkappaB transcription at 1 to 25 uM after 8 hrs by bright-glo luciferase reporter gene assay relative to control. It counts as cell-based. The gist of the method: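 A549-NF-κB-luc cells (DMEM, 10% FBS, hygromycin) were dosed with serial compound dilutions at 0.5% final DMSO. TNF-α (15 ng/mL final) was added 30 min after dosing. Bright-Glo luciferase luminescence was read 8 h later. Activity is expressed as percent NF-κB activity, as means ± SEM of three biological experiments, each with three technical replicates.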
On the technique in general: Reporter assays use an easily measured gene product as a stand-in for the process of interest.

The target of data set [3] is T2, Bromodomain-containing protein 3 (Homo sapiens, UniProt Q15059). Description: Inhibition of human 6x-His-tagged BRD3 bromodomain 2 expressed in Escherichia coli.
Data set [4] concerns the target T3, Bromodomain-containing protein 2 (Homo sapiens, UniProt P25440). Description: Inhibition of human 6x-His-tagged BRD2 bromodomain 2 expressed in Escherichia coli.
For data set [5], the target named is T4, Bromodomain testis-specific protein (Homo sapiens, UniProt Q58F21). Description: Displacement of BI-BODIPY from BRDT C-terminal bromodomain 2 (unknown origin) expressed in Escherichia coli Bl21(DE3) by fluorescence polarization assay. In outline:
(§1)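 Fluorescence anisotropy in 50 mM HEPES, 100 mM NaCl, 4 mM CHAPS pH 7.4, with 15 nM BI-BODIPY tracer and bromodomain set at 80% tracer bound. […] Percent bound was determined where displacement was incomplete.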
(In fluorescence polarisation assays a small probe gives low polarisation when free and higher when bound to something large.)

Data set [6] relates to A549. Description: Cytotoxicity against human A549 cells assessed as reduction in cell viability at 10 to 25 uM after 8 hrs by Alamar blue assay. Format: cell-based. To be noted: a549, 8 h. In outline:
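Viability of A549-NF-κB-luc cells was measured by Alamar Blue colorimetric staining, run in parallel with the luciferase reporter. Cells were dosed with serial compound dilutions at 0.5% final DMSO, TNF-α (15 ng/mL) was added 30 min after dosing, and the read was at 8 h.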

The target of data set [7] is T1, Bromodomain-containing protein 4. Description: Inhibition of BRD4 C-terminal bromodomain 2 (unknown origin) expressed in Escherichia coli Bl21(DE3) by alpha-screen assay.
The target of data set [8] is T2, Bromodomain-containing protein 3. Description: Inhibition of BRD3 N-terminal bromodomain 1 (unknown origin) expressed in Escherichia coli Bl21(DE3) by alpha-screen assay.
Data set [9] shares this target. Description: Inhibition of BRD3 C-terminal bromodomain 2 (unknown origin) expressed in Escherichia coli Bl21(DE3) by alpha-screen assay.
The target of data set [10] is T3, Bromodomain-containing protein 2. Description: Inhibition of BRD2 N-terminal bromodomain 1 (unknown origin) expressed in Escherichia coli Bl21(DE3) by alpha-screen assay.
For data set [11] the target is unchanged. Description: Inhibition of BRD2 C-terminal bromodomain 2 (unknown origin) expressed in Escherichia coli Bl21(DE3) by alpha-screen assay.
The target in data set [12] is T4, Bromodomain testis-specific protein. Description: Inhibition of BRDT N-terminal bromodomain 1 (unknown origin) expressed in Escherichia coli Bl21(DE3) by alpha-screen assay.
Data set [13] concerns the target T1, Bromodomain-containing protein 4. Description: Inhibition of BRD4 N-terminal bromodomain 1 (unknown origin) expressed in Escherichia coli Bl21(DE3) by alpha-screen assay.
The target in data set [14] is T4, Bromodomain testis-specific protein.
Data set [15] shares this target. The source holds these as a separate data set.
The target is the same in data set [16]. Description: Binding affinity to human BRDT bromodomain 1 (unknown origin) expressed in Escherichia coli Bl21(DE3) at 12.5 to 100 uM by protein-observed fluorine NMR method. In outline:
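5-Fluorotryptophan-labeled bromodomain expressed in E. coli Bl21(DE3)+pRARE in defined medium with 5-fluoroindole, induced with 1 mM IPTG at 20 °C, Ni-purified. 19F NMR with 40−50 μM protein in 50 mM TRIS, 100 mM NaCl, 5% D2O pH 7.4, 0.05% DMSO, across varying ligand concentrations. Referenced to trifluoroacetate; 0.7 s relaxation delay, 90° flip.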

Data set [17] has the same target. Description: Inhibition of human BRDT bromodomain 1 expressed in HEK293 cells at 10 uM relative to control. It counts as cell-based.
Data set [18] addresses SWI/SNF-related matrix-associated actin-dependent regulator of chromatin subfamily A member 2 (Homo sapiens) (UniProt P51531). Description: Inhibition of human SMARCA2 (1377 to 1486 residues) (unknown origin) expressed in bacterial expression system at 10 uM relative to control.
Data set [19] deals with Histone acetyltransferase KAT2B (Homo sapiens) (UniProt Q92831). Description: Inhibition of human PCAF (715 to 831 residues) expressed in bacterial expression system at 10 uM relative to control.
The target of data set [20] is Histone acetyltransferase p300 (Homo sapiens) (UniProt Q09472). Description: Inhibition of human P300 (1040 to 1161 residues) expressed in bacterial expression system at 10 uM relative to control.
Data set [21] concerns the target SWI/SNF-related matrix-associated actin-dependent regulator of chromatin subfamily A member 4 (Homo sapiens) (UniProt P51532). Description: Inhibition of human SMARCA4 expressed in HEK293 cells at 10 uM relative to control. Format: cell-based.
Data set [22] has as its system A549. Description: Cytotoxicity against human A549 cells assessed as reduction in cell viability at 0.5 to 50 uM after 8 hrs by Alamar blue assay. Format: cell-based. To be noted: a549, 8 h. The gist of the method:
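A549-NF-κB-luc cells in DMEM/10% FBS with hygromycin were dosed with serially diluted compound at 0.5% final DMSO. TNF-α (15 ng/mL final) was added 30 min after dosing, and viability was read by Alamar Blue in parallel with the 8 h luciferase read. Three biological × three technical replicates.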

Data set [23] addresses T1, Bromodomain-containing protein 4. Description: Displacement of BI-BODIPY from BRD4 C-terminal bromodomain 2 (unknown origin) expressed in Escherichia coli Bl21(DE3) by fluorescence polarization assay. The gist of the method:
as §1

The target is the same in data set [24]. To be noted: A549, 10 uM.
The target is the same in data set [25]. To be noted: A549, 1 uM.
The target is the same in data set [26].
Data set [27] shares this target. Description: Binding affinity to BRD4 bromodomain 1 (unknown origin) expressed in Escherichia coli Bl21(DE3) by isothermal-titration calorimetry.
Data set [28] shares this target. Description: Inhibition of BRD4 bromodomain 1 in human MM1S cells assessed as reduction in c-myc levels at 0.1 to 30 uM by Western blot analysis. It counts as cell-based. The gist of the method: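 MM.1S cells in RPMI-1640/10% FBS were seeded at 10^6 per well and exposed for 6 h to 0.1–30 μM compound. Lysates were run on 12.5% SDS-PAGE and blotted for c-Myc, with GAPDH as loading control. Detection by HRP secondary and ECL on X-ray film.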

Data set [29] addresses Mitogen-activated protein kinase 14 (Homo sapiens) (UniProt Q16539). Description: Inhibition of p38alpha in human MM1S cells assessed as reduction in MSK1 phosphorylation at T581 at 0.1 to 30 uM by Western blot analysis. It counts as cell-based.

pIC50, pKd: −log10 of the molar value. Activity calls are given as the source filed them. The rule behind the calls is not given here.

Here are results for 13 molecules from ChEMBL document CHEMBL4308848, “Molecular Basis for the N-Terminal Bromodomain-and-Extra-Terminal-Family Selectivity of a Dual Kinase-Bromodomain Inhibitor” (J Med Chem, 2018).

T2 sequence (Q15059 whole entry): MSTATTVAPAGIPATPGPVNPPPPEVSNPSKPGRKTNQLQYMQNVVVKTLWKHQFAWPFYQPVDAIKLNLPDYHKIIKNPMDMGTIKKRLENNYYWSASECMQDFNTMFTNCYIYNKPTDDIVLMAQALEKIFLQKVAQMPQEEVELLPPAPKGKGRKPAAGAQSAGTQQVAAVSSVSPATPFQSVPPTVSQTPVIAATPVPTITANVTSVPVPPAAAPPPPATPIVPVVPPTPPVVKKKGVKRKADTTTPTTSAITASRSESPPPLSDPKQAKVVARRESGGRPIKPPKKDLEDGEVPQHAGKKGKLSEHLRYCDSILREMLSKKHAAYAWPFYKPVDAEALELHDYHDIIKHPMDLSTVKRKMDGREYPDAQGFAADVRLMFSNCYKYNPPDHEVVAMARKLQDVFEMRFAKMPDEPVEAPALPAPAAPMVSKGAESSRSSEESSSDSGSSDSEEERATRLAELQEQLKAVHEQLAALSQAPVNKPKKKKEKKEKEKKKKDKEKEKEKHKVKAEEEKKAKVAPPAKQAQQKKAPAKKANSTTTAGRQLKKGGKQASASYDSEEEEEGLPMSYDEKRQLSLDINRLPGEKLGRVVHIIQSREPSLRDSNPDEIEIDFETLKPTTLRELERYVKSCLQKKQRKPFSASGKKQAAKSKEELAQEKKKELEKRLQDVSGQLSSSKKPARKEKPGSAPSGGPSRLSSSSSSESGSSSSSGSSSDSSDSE
T3 sequence (P25440 whole entry): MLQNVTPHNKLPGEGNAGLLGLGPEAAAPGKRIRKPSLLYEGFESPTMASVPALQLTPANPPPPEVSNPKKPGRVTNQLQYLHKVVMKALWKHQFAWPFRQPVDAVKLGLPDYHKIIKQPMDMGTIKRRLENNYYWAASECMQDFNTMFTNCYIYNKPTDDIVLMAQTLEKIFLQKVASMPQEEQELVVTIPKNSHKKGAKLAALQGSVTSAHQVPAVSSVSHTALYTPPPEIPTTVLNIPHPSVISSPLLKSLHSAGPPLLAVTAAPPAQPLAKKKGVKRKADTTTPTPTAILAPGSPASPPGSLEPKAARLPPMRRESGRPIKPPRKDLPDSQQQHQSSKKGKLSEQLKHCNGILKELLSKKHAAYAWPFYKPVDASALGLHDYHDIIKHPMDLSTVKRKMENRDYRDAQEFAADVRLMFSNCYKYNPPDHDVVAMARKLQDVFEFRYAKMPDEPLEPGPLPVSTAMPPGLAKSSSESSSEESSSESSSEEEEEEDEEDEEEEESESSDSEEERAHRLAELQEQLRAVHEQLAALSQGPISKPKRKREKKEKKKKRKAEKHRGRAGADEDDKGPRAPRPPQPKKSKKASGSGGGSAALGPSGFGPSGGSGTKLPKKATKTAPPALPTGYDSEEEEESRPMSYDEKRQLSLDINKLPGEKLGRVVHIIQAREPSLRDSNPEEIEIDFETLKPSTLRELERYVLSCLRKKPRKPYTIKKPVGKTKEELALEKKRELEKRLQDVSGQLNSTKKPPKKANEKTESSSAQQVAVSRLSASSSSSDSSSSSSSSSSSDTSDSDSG
Sequence of Mitogen-activated protein kinase 14 (Homo sapiens) (Q16539 whole entry): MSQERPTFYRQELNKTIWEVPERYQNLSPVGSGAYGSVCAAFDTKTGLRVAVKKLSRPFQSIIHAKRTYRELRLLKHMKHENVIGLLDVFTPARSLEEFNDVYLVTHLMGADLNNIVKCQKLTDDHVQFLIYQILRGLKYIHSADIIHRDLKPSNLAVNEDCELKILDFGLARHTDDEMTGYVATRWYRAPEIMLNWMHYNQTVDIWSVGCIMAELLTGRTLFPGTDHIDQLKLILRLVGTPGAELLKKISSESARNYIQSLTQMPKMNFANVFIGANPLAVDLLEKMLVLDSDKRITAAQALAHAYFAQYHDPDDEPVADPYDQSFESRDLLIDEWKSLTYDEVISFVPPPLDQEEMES
Sequence of Histone acetyltransferase KAT2B (Homo sapiens) (Q92831 whole entry, looked up, the tested form may be a part): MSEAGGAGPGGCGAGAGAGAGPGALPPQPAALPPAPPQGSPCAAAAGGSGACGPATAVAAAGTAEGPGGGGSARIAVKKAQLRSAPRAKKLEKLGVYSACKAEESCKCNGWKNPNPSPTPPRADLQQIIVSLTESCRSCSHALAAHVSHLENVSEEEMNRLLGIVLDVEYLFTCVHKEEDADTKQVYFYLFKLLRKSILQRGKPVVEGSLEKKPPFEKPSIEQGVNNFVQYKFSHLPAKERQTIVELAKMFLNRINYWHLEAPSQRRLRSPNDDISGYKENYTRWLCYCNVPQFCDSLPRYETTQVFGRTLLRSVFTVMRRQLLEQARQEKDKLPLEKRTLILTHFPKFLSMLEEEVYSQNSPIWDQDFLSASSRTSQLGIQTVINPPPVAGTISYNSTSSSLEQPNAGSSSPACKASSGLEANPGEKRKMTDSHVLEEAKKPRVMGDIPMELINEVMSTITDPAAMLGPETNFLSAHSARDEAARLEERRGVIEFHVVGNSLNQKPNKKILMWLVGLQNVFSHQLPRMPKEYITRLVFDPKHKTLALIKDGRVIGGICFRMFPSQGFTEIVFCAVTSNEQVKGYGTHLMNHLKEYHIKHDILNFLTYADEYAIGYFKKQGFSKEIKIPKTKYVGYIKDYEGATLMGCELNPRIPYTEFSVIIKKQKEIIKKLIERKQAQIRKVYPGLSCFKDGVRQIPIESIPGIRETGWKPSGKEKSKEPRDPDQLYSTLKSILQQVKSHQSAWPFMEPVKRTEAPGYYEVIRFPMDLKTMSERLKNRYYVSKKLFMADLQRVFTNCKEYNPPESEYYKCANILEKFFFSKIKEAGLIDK
Sequence of SWI/SNF-related matrix-associated actin-dependent regulator of chromatin subfamily A member 2 (Homo sapiens) (P51531 whole entry, the tested form may be a part): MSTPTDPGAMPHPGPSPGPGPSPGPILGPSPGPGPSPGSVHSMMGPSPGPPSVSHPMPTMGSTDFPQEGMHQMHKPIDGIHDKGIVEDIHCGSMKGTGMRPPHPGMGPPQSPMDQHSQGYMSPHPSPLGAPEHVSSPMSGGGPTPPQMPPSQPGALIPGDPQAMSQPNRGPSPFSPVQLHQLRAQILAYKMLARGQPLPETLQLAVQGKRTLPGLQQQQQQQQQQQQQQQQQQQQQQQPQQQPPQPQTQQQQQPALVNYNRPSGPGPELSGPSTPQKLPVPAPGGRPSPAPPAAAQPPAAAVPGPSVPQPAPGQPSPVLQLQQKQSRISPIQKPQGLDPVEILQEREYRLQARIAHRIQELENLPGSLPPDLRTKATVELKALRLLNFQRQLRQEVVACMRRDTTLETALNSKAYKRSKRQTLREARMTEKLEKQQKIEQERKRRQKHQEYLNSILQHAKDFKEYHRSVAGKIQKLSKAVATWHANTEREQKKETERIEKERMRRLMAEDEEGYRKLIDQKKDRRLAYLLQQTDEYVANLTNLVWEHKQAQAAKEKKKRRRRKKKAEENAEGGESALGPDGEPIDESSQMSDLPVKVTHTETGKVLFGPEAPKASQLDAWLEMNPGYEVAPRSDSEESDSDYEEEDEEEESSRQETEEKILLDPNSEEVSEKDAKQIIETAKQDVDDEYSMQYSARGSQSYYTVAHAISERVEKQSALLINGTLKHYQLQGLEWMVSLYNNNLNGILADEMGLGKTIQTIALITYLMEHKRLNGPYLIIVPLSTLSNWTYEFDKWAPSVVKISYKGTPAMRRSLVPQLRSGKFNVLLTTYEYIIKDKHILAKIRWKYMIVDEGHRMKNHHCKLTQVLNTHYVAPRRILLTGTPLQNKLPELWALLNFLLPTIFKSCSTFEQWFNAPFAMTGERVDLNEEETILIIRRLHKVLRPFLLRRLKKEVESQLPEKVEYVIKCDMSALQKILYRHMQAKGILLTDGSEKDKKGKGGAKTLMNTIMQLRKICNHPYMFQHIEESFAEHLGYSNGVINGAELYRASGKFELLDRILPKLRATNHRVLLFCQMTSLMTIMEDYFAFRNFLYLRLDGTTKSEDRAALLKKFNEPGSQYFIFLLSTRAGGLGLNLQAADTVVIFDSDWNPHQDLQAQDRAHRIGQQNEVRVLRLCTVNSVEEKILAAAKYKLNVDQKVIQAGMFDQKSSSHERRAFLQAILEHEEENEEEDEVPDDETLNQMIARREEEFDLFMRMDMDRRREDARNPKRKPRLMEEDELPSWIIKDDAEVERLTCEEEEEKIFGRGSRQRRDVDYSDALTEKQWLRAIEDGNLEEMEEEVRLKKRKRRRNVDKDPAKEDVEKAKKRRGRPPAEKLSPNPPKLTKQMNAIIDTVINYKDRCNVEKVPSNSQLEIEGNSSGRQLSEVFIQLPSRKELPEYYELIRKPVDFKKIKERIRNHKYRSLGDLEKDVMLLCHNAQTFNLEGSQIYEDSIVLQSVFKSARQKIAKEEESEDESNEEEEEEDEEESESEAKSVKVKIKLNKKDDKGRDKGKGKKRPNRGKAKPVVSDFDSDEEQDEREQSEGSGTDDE

As usually defined, the inhibition is the relative decrease from the control value, in per cent. As to `Cc1sc2c(c1C)C(c1ccc(Cl)cc1)=N[C@@H](CC(=O)OC(C)(C)C)c1nnc(C)n1-2`, the inhibition result in data set [1] is “inactive”.
On to `C[S+]([O-])c1ccc(-c2nc(-c3ccc(F)cc3)c(-c3ccncc3)[nH]2)cc1` (configuration not stated), for which, in data set [2], the inhibition entry is “inactive”.
Broadly, the pKd is −log10 of the Kd, conventionally taken in molar units. `CC(=O)NCCCCn1c2c(c3ccccc31)C(=O)NCC2`: the pKd in data set [3] and in data set [4] was below 4.12 each time.
Turning to `CC[C@@H]1C(=O)N(C)c2cnc(Nc3ccc(C(=O)NC4CCN(C)CC4)cc3OC)nc2N1C1CCCC1`, the inhibition entry in data set [5] is “Active”.
With `NC(=O)c1ccc(N(C(N)=O)c2c(F)cccc2F)nc1-c1ccc(F)cc1F` [VX-702], the Activity result in the data set on A549 [6] is on record as “Non-Toxic”. The inhibition result in [2] is “inactive”.
Broadly, the pIC50 is the IC50 on a negative log10 scale, so that one unit is a factor of ten. A lower pIC50 goes with a high IC50. Take `Cc1cc(C)cc(Nc2nccc(-c3c(CO)nnn3C3CCNCC3)n2)c1`: the pIC50 in data set [7] was 3.99; in data set [8], 3.70; in data set [9], 3.51; in [10] it was below 3.60; in [11], 3.59; in data set [12], 3.96.
Regarding `Cc1cc(C)cc(Nc2nccc(-c3c(C)nnn3C3CCNCC3)n2)c1`, the pIC50 was 6.25 in [7]; 5.89 in data set [13]; 6.11 in [8]; 5.62 in data set [9]; 5.74 in data set [10]; 4.92 in data set [11]. Besides, the negative logarithm of the IC50 (pIC50) in data set [12] was 5.80.
As to `Cc1cc(C)cc(Nc2nccc(-c3c(-c4ccc(F)cc4)ncn3C3CCNCC3)n2)c1`, the pIC50 was 5.46 in [14]; below 3.60 in [15]; 4.95 in data set [8]; below 4.00 in data set [9]; 4.54 in [10]; 4.17 in data set [11]. In addition, the pIC50 in data set [12] was 5.28. Besides, the result in [16] was Active. Further, the inhibition entry in data set [5] is “inactive”. The inhibition is 50% in data set [17]; 40 to 50% in [18]; 40 to 50% in [19]; 40 to 50% in data set [20]; 40 to 50% in [21]. The Activity result in the data set with A549 [22] is “Non-Toxic”.
For the molecule `C[S+]([O-])c1ccc(-c2nc(-c3ccncc3)c(-c3ccc(F)cc3)[nH]2)cc1` (configuration not stated) [SB-203580], the Activity entry in the data set with A549 [6] is “Non-Toxic”.
For the molecule `Fc1ccc(-c2ncn(C3CCNCC3)c2-c2ccnc(Oc3cc(F)cc(F)c3)n2)cc1`, the pIC50 in data set [14] and in data set [15] was below 3.60 in each case.
Regarding `COc1cc(OC)c2c(=O)[nH]c(-c3cc(C)c(OCCO)c(C)c3)nc2c1`, the inhibition entry in data set [23] was “Active”. The values for the inhibition in [24] and in [25] were 25% and 40%, respectively.
Regarding `Cc1cc(C)cc(Nc2nccc(-c3c(-c4ccc(F)cc4)nnn3C3CCNCC3)n2)c1`, the pIC50 is 4.12 in data set [7]; 4.57 in [13]; 4.29 in [8]; 3.96 in data set [9]; 4.37 in [10]; 4.52 in data set [11]. Moreover, in data set [12], the pIC50 was 4.44.
As to `Cc1ccc(Nc2nccc(-c3c(-c4ccc(F)cc4)ncn3C3CCNCC3)n2)cc1C`, the pIC50 in data set [26] was below 3.60; in [14], 5.33; in data set [15], below 3.60. Also, the inhibition result in data set [23] and in data set [5] was “inactive” each time. In [27], this molecule showed a pKd of 5.74. In addition, the inhibition entry in data set [28] and in data set [29] was “Active” throughout. For the same molecule, in the data set with A549 [22], the Activity entry was “Non-Toxic”.
